# Assay outcomes (PubChem)
# Only some compounds are listed: those with a hit (about 2.8% of all), similar ones and a draw of the others.
# NPY-Y2 PAM-ag: NPY-Y2 potentiators or agonists, primary screen, cell-based | Neuropeptide Y receptor type 2 (Homo sapiens), P49146 | cells expressing NPY-Y2, potentiator/agonist read-out | activation, % at 3.6 µM | 220,000 tested, 0.45% active | AID 1359, 2008; in the data active means activation above about 27%;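 further: cells stimulated with NPY near EC25 plus isoproterenol at EC100; 0% = vehicle plus submaximal agonist and 100% = vehicle plus saturating agonist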
# Target sequence (P49146 whole entry, looked up): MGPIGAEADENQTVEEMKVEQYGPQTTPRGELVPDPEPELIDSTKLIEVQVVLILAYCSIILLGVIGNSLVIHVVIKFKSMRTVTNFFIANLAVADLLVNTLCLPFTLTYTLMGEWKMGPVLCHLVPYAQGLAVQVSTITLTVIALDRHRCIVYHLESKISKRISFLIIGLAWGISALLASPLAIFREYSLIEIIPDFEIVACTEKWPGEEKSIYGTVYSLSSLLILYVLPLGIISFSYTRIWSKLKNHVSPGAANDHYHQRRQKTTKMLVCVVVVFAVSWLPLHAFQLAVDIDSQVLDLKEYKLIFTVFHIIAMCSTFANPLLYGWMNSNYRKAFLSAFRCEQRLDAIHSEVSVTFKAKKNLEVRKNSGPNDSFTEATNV
# PGE2 EP2 inh: human EP2 receptor antagonists, primary screen, TR-FRET cAMP, C6 glioma cells. 260,000 tested, 0.52% active. Prostaglandin E2 receptor EP2 subtype (Homo sapiens), P43116. C6 glioma cells expressing human EP2; cells stimulated with saturating PGE2. inhibition, % at 25 µM;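 active means percent inhibition above 40 after rounding to a whole number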;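 further: rat C6 glioma host cells with rolipram phosphodiesterase inhibitor present; the protocol text gives 20 µM as final concentration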
# NPY-Y2 antag: NPY-Y2 receptor antagonists, primary screen, cell-based. Neuropeptide Y receptor type 2 (Homo sapiens), P49146. NPY-Y2 expressing cells, antagonist mode. inhibition, % at 2.7 µM. 140,000 tested, 0.99% active. AID 793, 2007; in the data active means inhibition above about 17%;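 further: 0% = vehicle with agonist challenge and 100% = reference antagonist with challenge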
# EP2 modulator: EP2 receptor modulators, cAMP readout, primary screen, cell-based, HTRF cAMP, PGE2 stimulation | Prostaglandin E2 receptor EP2 subtype (Homo sapiens), P43116 | 260,000 tested, 0.83% active | induction, % at 25 µM | EP2-expressing cells, cAMP HTRF FRET, PGE2 co-stimulation;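 active means compounds whose cAMP rise, as percent of the full-agonist control response, exceeds 60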;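 further: rat C6 glioma line stably carrying human EP2 under a CMV promoter; the protocol text gives 20 µM as final concentration; 100% = response of wells given 1 µM PGE2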
# NPY-Y1 PAM-ag: NPY-Y1 receptor potentiators or agonists, primary screen, cell-based; NPY-Y1 expressing cells, potentiator/agonist activation; 220,000 tested, 0.37% active; Neuropeptide Y receptor type 1 (Homo sapiens), P25929; activation, % at 3.6 µM; AID 1304, 2008; in the data active means activation above about 33%, passing the limit was not always enough;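 further: cells stimulated with NPY at EC10 then isoproterenol at EC100; 0% = low agonist plus stimulus and 100% = saturating agonist plus stimulus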
# NPY Y1 blocker: NPY-Y1 receptor antagonists, primary screen, cell-based | AID 1040, 2008 | Neuropeptide Y receptor type 1 (Homo sapiens), P25929 | 200,000 tested, 1% active | HEK293-CNG Y1 cells, membrane potential fluorescence; NPY at EC95, then isoproterenol | inhibition, % at 3.6 µM;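 active means inhibition above the campaign mean inhibition of all tested compounds plus 3 SD, cut at about 20% in these data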;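 further: 0% = DMSO wells given NPY plus isoproterenol and 100% = isoproterenol alone without NPY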
#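 Test system – HEK293 Y1/CNG channel cell line · Also added – NPY agonist 25 nM, then isoproterenol 1 µM plus Ro 20-1724 25 µM · Compound dosing – one concentration, 3.6 µM, in 0.4% DMSO · Schedule – compound incubation 1 h at room temperature, readout 45 min post-stimulation · Technique – fluorescence, membrane potential probe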
# Numbers without * were called inactive; · = not tested or not shown; ! = not active in a repeat.
SMILES,NPY-Y2 PAM-ag,PGE2 EP2 inh,NPY-Y2 antag,EP2 modulator,NPY-Y1 PAM-ag,NPY Y1 blocker
CSc1nc(N2CCOCC2)c2ccccc2n1,6,5,3,23,10,-6
CCNc1nc(NC(C)(C)C)nc(N2CCCCC2)n1,30*,2,·,-13,50*,-3
C=CCc1cccc2cc(C(=O)Nc3cccc(C(=O)O)c3)c(=O)oc12,-6,5,·,100*,-3,·
Cc1ccc(C2(c3ccc(C)cc3)CC2C(=O)Nc2ccc([N+](=O)[O-])cc2O)cc1 (stereo not drawn),45*,3,-3,57,12,-5
COc1ccc(OCC(=O)O/N=C(\N)Cc2ccc(Cl)cc2Cl)cc1,-17,13,13,17,-53,13
COc1ccc(CN2CC[C@@H](NCCCN(C)C)[C@H](O)C2)cc1,·,13,·,-12,·,·
CCCCN(CCCC)c1nc(-c2ccncc2)nc2ccccc12,-18,8,·,68*,-75,·
COc1ccc(-c2nnc3sc(CN4C(=O)c5ccccc5C4=O)nn23)cc1,·,9,·,·,·,·
NC(=O)c1nnn(Cc2cc(Cl)c(C(=O)c3ccc(Cl)cc3)c(Cl)c2)c1N,·,44*,·,-15,·,·
Cc1cc(C)c2c(=O)n(CC(=O)Nc3cccc(F)c3)sc2n1,21,84*,·,-54,4,·
O=C(/C=C/c1ccccc1)c1ccc(O)cc1O,·,11,·,-8,·,·
Cc1nn(C)cc1CN1CCC(CO)(CCOc2ccccc2)CC1,-17,5,·,3,-13,6
CC(C)(C)OC(=O)[C@H]([C@@H]1N[C@@H](C(=O)O)C(C)(C)S1)N1C(=O)c2ccccc2C1=O,·,42*,·,16,·,·
COc1ccc(-c2ocnc2C(=O)N2CCC(C(N)=O)CC2)cc1OC,·,8,·,-5,·,·
O=C(C1CC1)N1CCCC1c1nc(-c2ccc(F)cc2)n[nH]1 (stereo not drawn),·,·,·,-9,·,·
Cc1ccc(C(C(=O)NC2CCCCC2)N(Cc2ccco2)C(=O)c2csnn2)cc1 (stereo not drawn),·,3,·,-2,·,·
Nc1nnc(Sc2ccc(Cl)cc2[N+](=O)[O-])s1,7,8,1,-14,-11,-6
CC(=O)SC(C)CC(=O)NCc1ccccc1 (stereo not drawn),54*,0,-6,-12,119*,-9
COc1ccccc1C1(NC(=O)c2ccc(OC3CSC3)cc2)CCCC1,·,6,·,-106,·,·
N=c1sc2ccccc2n1CCS (tested in a mixture with another compound),·,57*,·,-27,·,·
N#CCc1ccc(NC(=O)Nc2cccc(Cl)c2)cc1,20,31,-3,-21,37*,-18
COc1ccnc(Cn2nc3c4c(C)c(C)sc4nc(C)n3c2=O)c1OC,·,10,·,-28,·,·
CCc1cc2cc3c(cc2nc1SCC(=O)c1ccc(NC(C)=O)cc1)OCCO3,·,13,·,-56,·,·
COc1ccc2[nH]c(=O)c(CN(Cc3cccs3)S(=O)(=O)c3ccc(C(C)=O)cc3)cc2c1,·,66*,·,-99,·,·
COc1ccc([C@H]2CN(Cc3ccccc3)C[C@@H]2NC(=O)c2cn(C)nc2C)cc1,·,8,·,0,·,·
SMILES,NPY-Y2 PAM-ag,PGE2 EP2 inh,NPY-Y2 antag,EP2 modulator,NPY-Y1 PAM-ag,NPY Y1 blocker
O=c1oc(-c2cccc3ncccc23)nn1CCN1CCCCC1,·,·,·,-10,·,·
CC(C)(C)c1nnc(NC(=O)c2cc(-c3ccccc3)nc3ccccc23)s1,-6,10,3,-9,-32,5
O=C(CNCC1CCCO1)Nc1ccccc1N1CCCCCC1 (stereo not drawn),8,4,2,62*,21,12
N#CC(C#N)=c1ccc2c(c1)NC1(CCCCC1)N=2,44*,26,-10,-23,41*,-13
COc1cccc(/C=C\c2nc(O)c([N+](=O)[O-])c(=O)[nH]2)c1OC,·,10,·,-6,·,·
Cc1ccc(C)c(N2CCN(c3nc4ccccc4c(=O)n3Cc3ccccc3)CC2)c1,-6,11,28*,28,-31,30*
CCc1cc2c(C)ccc(C)c2nc1SCC(=O)OC,·,16,·,87*,·,·
Clc1ccc(CN(Cc2ccc(Cl)cc2)c2nn[nH]n2)cc1,-26,5,·,-44,-30,31*
O=C(COC(=O)c1cccs1)Nc1ccccc1F,·,7,·,-34,·,·
Cc1ccc(C(c2nnnn2C(C)(C)C)N(Cc2ccco2)Cc2cccs2)cc1 (stereo not drawn),-14,8,18*,2,8,5
CCOC(=O)N1CCN(CC(O)COC(CC)c2ccccc2)CC1 (stereo not drawn),7,9,-2,-1,2,-4
Cc1cc(-c2cnc(C)nc2C2CCN(C(=O)c3cnsc3)CC2)on1,·,·,·,-1,·,·
COc1ccc(-c2c3c(=O)n(C)c(=O)n(C)c3cn2-c2cc(OC)ccc2OC)cc1,-25,8,13,22,-22,21*
CC(=O)c1nnn(-c2ccc(F)cc2)c1NCc1ccc(F)cc1,·,·,·,-59,·,·
C[C@@]12C[C@H](O)[C@@H]3[C@H](CCC4=CC(=O)CC[C@]43C)[C@H]1CC[C@H]2c1csc(-c2ccccc2)n1,·,40*,·,36,·,·
CC1=C(C#N)c2nc(N)c(C#N)c(C)c2/C1=C\c1ccc(C)cc1,-9,40*!,-2,-111,13,5
CC1CN(CC(O)COc2ccccc2C(C)(C)C)CC(C)O1 (stereo not drawn),84*,9,1,-4,100*,-15
O=C1c2ccsc2SCCN1Cc1cccc(Cl)c1,13,10,4,61*,-12,3
Cn1c(=O)c2[nH]c(CCS)nc2n(C)c1=O,·,13,·,28,·,·
CSc1ccc(CNCCNC(=O)c2ccco2)cc1,·,13,·,-36,·,·
COc1ccc(Cn2c(SCc3ccc(C)cc3)nc3cc(OC)c(OC)cc3c2=N)cc1Cl,-3,3,25*,0,-16,34*
CCCC(=O)c1ccc(N2CCN(C(=O)c3ccccc3)CC2)c(F)c1,16,13,-1,-42,21,-9
Cc1ccc(C(=O)C2=C(O)C(=O)N(Cc3ccccc3)C2c2cccnc2)o1 (stereo not drawn),14,17,0,61*,9,12
O=C(CN1C(=O)c2ccccc2C1=O)Nc1ccccc1C(=O)NC1CCCCCC1,-6,8,4,35,5,0
c1ccc(CCN(Cc2ccccc2)Cc2nc(C3CC3)no2)cc1,-7,11,·,62*,2,19
CCOc1cc(CN2CCc3c(nc(N4CCCCC4C)[nH]c3=O)C2)ccc1O (stereo not drawn),·,11,·,-20,·,·
